Experimental data published in ChEMBL document CHEMBL1124220 (J Med Chem, 1988).
Starred links: 1 amine or outer side, 2 acyl side, 3 side chain; linkers in the order of their positions; H or OH if unused. Non-standard residues stand in square brackets, D forms with d. Residues, ends and D or L forms follow the SMILES beside them. Ala(imidazol-2-yl) = N[C@@H](Cc1ncc[nH]1)C(=O)O; X2 = O=C([C@H](CCc1ncc[nH]1)N[*:1])[*:2]; Phe(4-NH2) = Nc1ccc(C[C@H](N)C(=O)O)cc1; 3Thi = N[C@@H](Cc1ccsc1)C(=O)O; Aib = CC(C)(N)C(=O)O; Sar = CNCC(=O)O

Tests used:
Assay type in all cases: functional
[1] = system: Rattus norvegicus; experiment: In vivo agonist angiotensin II like activity was measured in rat blood pressure assay; design: concentration or dose not given beside the values
How it was run: (§1)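 Rat blood pressure in vivo. Residual AII-like activity read as the pressor rise (mmHg) after a 1-μg intravenous bolus of compound. Mean of at least five tests with standard error.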

[2] = system: Rattus norvegicus; experiment: Antagonist activity ID50 was measured in vivo in the rat blood pressure assay
How it was run: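 Rat blood pressure in vivo, 250-g rats, compound given by infusion. AII dose-response curves measured before and during the infusion. ID50 expressed as ng/rat per min. Mean of at least five tests with standard error.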

[3] = species on record: Oryctolagus cuniculus; experiment: In vitro agonist angiotensin II like activity was measured in the rabbit aorta strip assay
How it was run: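 Isolated rabbit aortic strips in vitro. Agonist (AII-like) activity expressed as percent of the activity of AII.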

[4] = system: Rattus norvegicus; experiment: In vivo agonist angiotensin II like activity was measured in rat blood pressure increase by a 1 ug iv injection; how it was run: as §1

| Structure (SMILES) | Activity [1] [%] | ID50 [2] [ng min-1 rat-1] | Activity [3] [%] | BP increase [4] [mmHg] | Activity [4] [%] |
| --- | --- | --- | --- | --- | --- |
| CC[C@H](C)[C@H](NC(=O)[C@H](Cc1ccc(O)cc1)NC(=O)[C@@H](NC(=O)[C@H](N)CCCN)C(C)C)C(=O)N[C@@H](Cc1c[nH]cn1)C(=O)N1CCC[C@H]1C(=O)N[C@@H](Cc1ccccc1)C(=O)O | 23 |  |  |  |  |
| CC[C@H](C)[C@H](NC(=O)[C@@H]1CCCN1C(=O)[C@H](Cc1c[nH]cn1)NC(=O)[C@@H](NC(=O)[C@H](Cc1ccc(O)cc1)NC(=O)[C@@H](NC(=O)[C@@H](C)N)C(C)C)[C@@H](C)CC)C(=O)O |  | 100 | 0 | 5 |  |
| CC[C@H](C)[C@H](NC(=O)[C@@H]1CCCN1C(=O)[C@H](Cc1c[nH]cn1)NC(=O)[C@@H](NC(=O)[C@H](Cc1ccc(O)cc1)NC(=O)[C@@H](NC(=O)[C@H](N)CCCN=C(N)N)C(C)C)[C@@H](C)CC)C(=O)O |  | 100 | 0 | 5 |  |
| CC[C@H](C)[C@H](NC(=O)[C@@H]1CCCN1C(=O)[C@H](Cc1c[nH]cn1)NC(=O)[C@@H](NC(=O)[C@H](Cc1ccc(O)cc1)NC(=O)[C@@H](NC(=O)[C@H](CCCCN=C(N)N)NC(=O)CNC)C(C)C)[C@@H](C)CC)C(=O)O |  | 50 | 0 | 7.5 |  |
| CC[C@H](C)[C@H](NC(=O)[C@@H]1CCCN1C(=O)[C@H](Cc1c[nH]cn1)NC(=O)[C@@H](NC(=O)[C@H](Cc1ccc(O)cc1)NC(=O)[C@@H](NC(=O)[C@@H](CCCN=C(N)N)NC(=O)CNC)C(C)C)[C@@H](C)CC)C(=O)O |  | 100 | 0 | 10 |  |
| CC[C@H](C)[C@H](NC(=O)[C@@H]1CCCN1C(=O)[C@H](Cc1cncn1C)NC(=O)[C@@H](NC(=O)[C@H](Cc1ccc(O)cc1)NC(=O)[C@@H](NC(=O)[C@H](CCCN=C(N)N)NC(=O)CNC)C(C)C)[C@@H](C)CC)C(=O)O |  | 100 | 0 | 2.5 |  |
| CC[C@H](C)[C@H](NC(=O)[C@@H]1CCCN1C(=O)[C@H](Cc1c[nH]cn1)NC(=O)[C@@H](NC(=O)[C@H](Cc1ccc(O)cc1)NC(=O)[C@@H](NC(=O)[C@@H](CCCCN)NC(=O)CNC)C(C)C)[C@@H](C)CC)C(=O)O |  | 50 | 0 | 12.5 |  |
| CC[C@H](C)[C@H](NC(=O)[C@@H]1CCCN1C(=O)[C@H](Cc1c[nH]cn1)NC(=O)[C@@H](NC(=O)[C@H](Cc1ccc(O)cc1)NC(=O)[C@@H](NC(=O)[C@H](CCCNC(N)=O)NC(=O)CNC)C(C)C)[C@@H](C)CC)C(=O)O |  |  | 0 | 25 |  |
| CC[C@H](N)C(=O)N[C@H](C(=O)N[C@@H](Cc1ccc(O)cc1)C(=O)N[C@H](C(=O)N[C@@H](Cc1c[nH]cn1)C(=O)N1CCC[C@H]1C(=O)N[C@@H](Cc1ccccc1)C(=O)O)[C@@H](C)CC)C(C)C | 0.92 |  |  |  |  |
| CC[C@H](C)[C@H](NC(=O)[C@@H]1CCCN1C(=O)[C@H](Cc1c[nH]cn1)NC(=O)[C@@H](NC(=O)[C@H](Cc1ccc(O)cc1)NC(=O)[C@@H](NC(=O)[C@@H](N)CCCN=C(N)N)C(C)C)[C@@H](C)CC)C(=O)O |  | 200 | 0 | 5 |  |
| CC[C@H](C)[C@H](NC(=O)[C@H](Cc1ccc(O)cc1)NC(=O)[C@@H](NC(=O)[C@H](C)N)C(C)C)C(=O)N[C@@H](Cc1c[nH]cn1)C(=O)N1CCC[C@H]1C(=O)N[C@@H](Cc1ccccc1)C(=O)O | 3 |  |  |  |  |
| CC[C@H](C)[C@H](NC(=O)[C@@H]1CCCN1C(=O)[C@H](Cc1c[nH]cn1)NC(=O)[C@@H](NC(=O)[C@H](Cc1ccc(O)cc1)NC(=O)[C@@H](NC(=O)[C@@H](C)NC)C(C)C)[C@@H](C)CC)C(=O)O |  | 25 | 0 | 10 |  |
| CC[C@H](C)[C@H](NC(=O)[C@H](Cc1ccc(O)cc1)NC(=O)[C@@H](NC(=O)[C@@H](C)NC)C(C)C)C(=O)N[C@@H](Cc1c[nH]cn1)C(=O)N1CCC[C@H]1C(=O)N[C@@H](Cc1ccccc1)C(=O)O |  |  | 1.4 | 85 |  |
| CC[C@H](C)[C@H](NC(=O)[C@@H]1CCCN1C(=O)[C@H](Cc1c[nH]cn1)NC(=O)[C@@H](NC(=O)[C@H](Cc1ccc(O)cc1)NC(=O)[C@@H](NC(=O)[C@H](CCCN=C(N)N)NC(=O)CNC)C(C)C)[C@@H](C)CC)C(=O)O |  | 10 | 0 | 10.2 |  |
| CC[C@H](C)[C@H](NC(=O)[C@H](Cc1ccc(O)cc1)NC(=O)[C@@H](NC(=O)[C@H](CCCN=C(N)N)NC(=O)[C@@H](N)CC(=O)O)C(C)C)C(=O)N[C@@H](C)C(=O)N1CCC[C@H]1C(=O)N[C@@H](Cc1ccccc1)C(=O)O (H-DRVYIAPF-OH) | 0.8 |  |  |  |  |
| CC[C@H](C)[C@H](NC(=O)[C@H](Cc1ccc(O)cc1)NC(=O)[C@@H](NC(=O)[C@H](CCCN=C(N)N)NC(=O)[C@@H](N)CC(=O)O)C(C)C)C(=O)N[C@@H](Cc1ccccc1)C(=O)N1CCC[C@H]1C(=O)N[C@@H](Cc1ccccc1)C(=O)O (H-DRVYIFPF-OH) | 5.1 |  |  |  |  |
| CC[C@H](C)[C@H](NC(=O)[C@H](Cc1ccc(O)cc1)NC(=O)[C@@H](NC(=O)[C@H](CCCN=C(N)N)NC(=O)[C@@H](N)CC(=O)O)C(C)C)C(=O)N[C@@H](CCCCN)C(=O)N1CCC[C@H]1C(=O)N[C@@H](Cc1ccccc1)C(=O)O (H-DRVYIKPF-OH) |  |  |  |  | 0.1 |
| CC[C@H](C)[C@H](NC(=O)[C@H](Cc1ccc(O)cc1)NC(=O)[C@@H](NC(=O)[C@H](CCCN=C(N)N)NC(=O)[C@@H](N)CC(=O)O)C(C)C)C(=O)N[C@@H](Cc1ccsc1)C(=O)N1CCC[C@H]1C(=O)N[C@@H](Cc1ccccc1)C(=O)O (H-DRVYI[3Thi]PF-OH) | 19.3 |  |  |  |  |
| CC[C@H](C)[C@H](NC(=O)[C@H](Cc1ccc(O)cc1)NC(=O)[C@@H](NC(=O)[C@H](CCCN=C(N)N)NC(=O)[C@@H](N)CC(=O)O)C(C)C)C(=O)N[C@@H](Cc1ncc[nH]1)C(=O)N1CCC[C@H]1C(=O)N[C@@H](Cc1ccccc1)C(=O)O (H-DRVYI[Ala(imidazol-2-yl)]PF-OH) | 0.4 |  |  |  |  |
| CC[C@H](C)[C@H](NC(=O)[C@H](Cc1ccc(O)cc1)NC(=O)[C@@H](NC(=O)[C@H](CCCN=C(N)N)NC(=O)[C@@H](N)CC(=O)O)C(C)C)C(=O)N[C@@H](Cc1ccc(N)cc1)C(=O)N1CCC[C@H]1C(=O)N[C@@H](Cc1ccccc1)C(=O)O (H-DRVYI[Phe(4-NH2)]PF-OH) | 0.05 |  |  |  |  |
| CC[C@H](C)[C@H](NC(=O)[C@H](Cc1ccc(O)cc1)NC(=O)[C@@H](NC(=O)[C@H](CCCN=C(N)N)NC(=O)[C@@H](N)CC(=O)O)C(C)C)C(=O)N[C@@H](CCc1ncc[nH]1)C(=O)N1CCC[C@H]1C(=O)N[C@@H](Cc1ccccc1)C(=O)O (H-DRVYI[X2]PF-OH) | 0.05 |  |  |  |  |
| CC[C@H](C)[C@H](NC(=O)[C@H](Cc1ccc(O)cc1)NC(=O)[C@@H](NC(=O)[C@H](CCCN=C(N)N)NC(=O)[C@@H](N)CC(N)=O)C(C)C)C(=O)N[C@@H](Cc1c[nH]cn1)C(=O)N1CCC[C@H]1C(=O)N[C@@H](Cc1ccccc1)C(=O)O (H-NRVYIHPF-OH) | 4 |  |  |  |  |
| CC[C@H](C)[C@H](NC(=O)[C@H](Cc1ccc(O)cc1)NC(=O)[C@@H](NC(=O)C(C)(C)N)C(C)C)C(=O)N[C@@H](Cc1c[nH]cn1)C(=O)N1CCC[C@H]1C(=O)N[C@@H](Cc1ccccc1)C(=O)O (H-[Aib]VYIHPF-OH) |  |  | 0 | 60 |  |
| CC[C@H](C)[C@H](NC(=O)[C@@H]1CCCN1C(=O)[C@H](Cc1ccccc1)NC(=O)[C@@H](NC(=O)[C@H](Cc1ccc(O)cc1)NC(=O)[C@@H](NC(=O)[C@H](CCCN=C(N)N)NC(=O)CNC)C(C)C)[C@@H](C)CC)C(=O)O (H-[Sar]RVYIFPI-OH) |  | 100 | 0 | 10 |  |
| CC[C@H](C)[C@H](NC(=O)[C@@H]1CCCN1C(=O)[C@H](Cc1c[nH]c2ccccc12)NC(=O)[C@@H](NC(=O)[C@H](Cc1ccc(O)cc1)NC(=O)[C@@H](NC(=O)[C@H](CCCN=C(N)N)NC(=O)CNC)C(C)C)[C@@H](C)CC)C(=O)O (H-[Sar]RVYIWPI-OH) |  | 100 | 0 | 7.5 |  |
| CC[C@H](C)[C@H](NC(=O)[C@@H]1CCCN1C(=O)[C@H](Cc1ccsc1)NC(=O)[C@@H](NC(=O)[C@H](Cc1ccc(O)cc1)NC(=O)[C@@H](NC(=O)[C@H](CCCN=C(N)N)NC(=O)CNC)C(C)C)[C@@H](C)CC)C(=O)O (H-[Sar]RVYI[3Thi]PI-OH) |  | 100 | 0 | 12.5 |  |
| CC[C@H](C)[C@H](NC(=O)[C@H](Cc1ccc(O)cc1)NC(=O)[C@@H](NC(=O)[C@@H](N)CCCN=C(N)N)C(C)C)C(=O)N[C@@H](Cc1c[nH]cn1)C(=O)N1CCC[C@H]1C(=O)N[C@@H](Cc1ccccc1)C(=O)O (stereo in doubt; 5) | 15 |  | 47.4 |  |  |
| CC[C@H](C)[C@H](NC(=O)[C@H](Cc1ccc(O)cc1)NC(=O)[C@@H](NC(=O)[C@@H](N)CCCN=C(N)N)C(C)C)C(=O)N[C@@H](Cc1c[nH]cn1)C(=O)N1CCC[C@H]1C(=O)N[C@@H](Cc1ccccc1)C(=O)O (stereo in doubt; 6) | 33.3 |  | 43.3 |  |  |
